Source: ChEMBL document CHEMBL4342470, “Detection of Active Granzyme A in NK92 Cells with Fluorescent Activity-Based Probe” (J Med Chem, 2020)
Activity calls are given as the source filed them. The rule behind the calls is not given here. Non-standard residues stand in square brackets, D forms with d. Residues, ends and D or L forms follow the SMILES beside them. ξ: configuration not given here. *: point of attachment. Phe(4-guanidino) = N=C(N)Nc1ccc(C[C@H](N)C(=O)O)cc1; Oic(3aξ,7aξ) = O=C(O)[C@@H]1CC2CCCCC2N1; Phe(4-F) = N[C@@H](Cc1ccc(F)cc1)C(=O)O; ACC = NC(=O)Cc1cc(=O)oc2cc(N*)ccc12; Met(O) = CS(=O)CC[C@H](N)C(=O)O; Tic = O=C(O)[C@@H]1Cc2ccccc2CN1; X1 = Clc1cccc(Cl)c1C*

Assays:
[1] = target: T1, Granzyme A (Homo sapiens) (UniProt P12544); assay: Substrate activity at Granzyme A (unknown origin) expressed in Pichia pastoris incubated for 30 mins by fluorescence based assay
T1 sequence (whole entry): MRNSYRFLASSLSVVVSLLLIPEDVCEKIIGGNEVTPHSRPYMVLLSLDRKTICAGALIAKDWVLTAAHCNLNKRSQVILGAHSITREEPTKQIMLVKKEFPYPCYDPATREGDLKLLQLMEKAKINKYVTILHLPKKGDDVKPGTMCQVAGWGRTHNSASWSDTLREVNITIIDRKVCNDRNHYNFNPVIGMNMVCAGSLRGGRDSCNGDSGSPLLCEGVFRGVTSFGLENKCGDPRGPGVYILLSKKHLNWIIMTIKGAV

[2] = target: T2, Myeloblastin (Homo sapiens) (UniProt P24158); assay: Inhibition of PR3 (unknown origin) expressed in Pichia pastoris using Ac-Glu(O-Bzl)-Lys(Ac)-Hyp(Bzl)-Nva-ACC substrate by spectrofluorometry relative to control
T2 sequence (whole entry): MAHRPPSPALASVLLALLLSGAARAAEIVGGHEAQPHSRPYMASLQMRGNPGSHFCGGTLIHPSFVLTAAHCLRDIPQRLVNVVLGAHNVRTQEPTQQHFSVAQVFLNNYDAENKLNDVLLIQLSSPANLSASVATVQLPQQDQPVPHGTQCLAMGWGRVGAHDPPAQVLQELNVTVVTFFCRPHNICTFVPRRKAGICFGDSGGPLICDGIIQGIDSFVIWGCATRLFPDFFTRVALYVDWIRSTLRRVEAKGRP
Method in brief: (§1)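 Each enzyme preincubated 30 min at 37 °C with 10 μM compound, then its matched ACC substrate added (SK15 for GrA, GrKref, GrBref, Ac-KVPL-ACC for GrM, and the PR3 and hNE substrates). Enzyme levels: GrK 488 nM, GrB 18 nM, GrM 74 nM, hNE 3.3 nM, PR3 3.4 nM. Reference substrates at 200 μM. Fluorescence read at 355/460 nm; residual activity relative to an untreated enzyme control.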

[3] = target: T1, Granzyme A (Homo sapiens); assay: Inhibition of Granzyme A (unknown origin) expressed in Pichia pastoris assessed as second- order inhibition rate constant (Kobs/I ratio) pre-incubated with SK15 substrate for 15 mins before enzyme addition by spectrofluorometry
Method in brief: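 Recombinant GrA at 350 nM, pre-warmed at 37 °C, added to SK15 substrate that had been preincubated 15 min at 37 °C with varied inhibitor or probe (inhibitor range 714–333 nM, SK15 10 μM). Tris/NaCl/CaCl2/Tween-20 buffer, pH 7.5. AMC-type fluorescence at 355/460 nm under pseudo-first-order conditions to give kobs/I. Mean of at least three experiments with standard deviation.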

[4] = target: T3, Granzyme M (Homo sapiens) (UniProt P51124); assay: Inhibition of Granzyme M (unknown origin) expressed in Pichia pastoris using Ac-Lys-Val-Pro-Leu-ACC substrate by spectrofluorometry relative to control; method in brief: as §1
T3 sequence (whole entry): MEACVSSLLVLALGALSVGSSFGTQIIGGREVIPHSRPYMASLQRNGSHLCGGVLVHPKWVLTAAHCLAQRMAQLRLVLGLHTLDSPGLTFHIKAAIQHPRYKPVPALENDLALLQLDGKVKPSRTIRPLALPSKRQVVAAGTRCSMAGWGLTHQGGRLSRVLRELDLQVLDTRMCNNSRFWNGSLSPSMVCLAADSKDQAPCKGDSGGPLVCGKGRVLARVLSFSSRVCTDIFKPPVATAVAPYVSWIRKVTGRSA

[5] = target: T4, Neutrophil elastase (Homo sapiens) (UniProt P08246); assay: Inhibition of human neutrophil elastase expressed in Pichia pastoris using Ac-Arg(NO)2-Glu(Bzl)-Oic-Abu-ACC substrate by spectrofluorometry relative to control; method in brief: as §1
T4 sequence (whole entry): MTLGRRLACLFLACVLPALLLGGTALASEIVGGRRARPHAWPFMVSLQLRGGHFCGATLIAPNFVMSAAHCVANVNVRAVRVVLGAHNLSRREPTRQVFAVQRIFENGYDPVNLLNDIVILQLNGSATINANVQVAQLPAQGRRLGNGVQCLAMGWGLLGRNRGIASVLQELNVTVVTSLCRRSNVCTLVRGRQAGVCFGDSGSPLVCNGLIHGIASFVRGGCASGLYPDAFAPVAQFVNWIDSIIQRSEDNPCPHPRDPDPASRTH

[6] = target: Granzyme B (Homo sapiens) (UniProt P10144); assay: Inhibition of Granzyme B (unknown origin) expressed in Pichia pastoris using GrBref substrate by spectrofluorometry relative to control; method in brief: as §1
Granzyme B (Homo sapiens), sequence (P10144 whole entry): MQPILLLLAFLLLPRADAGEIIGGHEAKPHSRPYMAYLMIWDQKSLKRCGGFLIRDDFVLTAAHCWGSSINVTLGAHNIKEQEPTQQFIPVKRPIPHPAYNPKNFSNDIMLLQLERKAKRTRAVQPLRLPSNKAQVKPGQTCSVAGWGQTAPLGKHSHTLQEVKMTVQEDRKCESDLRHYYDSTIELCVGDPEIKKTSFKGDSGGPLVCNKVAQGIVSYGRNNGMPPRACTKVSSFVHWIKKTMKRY

[7] = target: T1, Granzyme A (Homo sapiens); assay: Inhibition of Granzyme A (unknown origin) expressed in Pichia pastoris using SK15 substrate by spectrofluorometry relative to control; method in brief: as §1
[8] = target: T5, Granzyme K (Homo sapiens) (UniProt P49863); assay: Inhibition of Granzyme K (unknown origin) expressed in Pichia pastoris using GrKref substrate by spectrofluorometry relative to control; settings: concentration not given here; method in brief: as §1
T5 sequence (whole entry): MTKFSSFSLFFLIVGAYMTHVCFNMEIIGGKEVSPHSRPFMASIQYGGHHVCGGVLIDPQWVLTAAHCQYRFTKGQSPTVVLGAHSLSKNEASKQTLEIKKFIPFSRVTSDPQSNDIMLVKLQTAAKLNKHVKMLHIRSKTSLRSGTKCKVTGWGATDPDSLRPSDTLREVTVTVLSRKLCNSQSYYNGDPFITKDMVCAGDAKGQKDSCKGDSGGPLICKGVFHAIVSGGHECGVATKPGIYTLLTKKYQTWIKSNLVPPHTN

[9] = target: T1, Granzyme A (Homo sapiens); assay: Binding affinity to Granzyme A in human NK92 cells at 1 uM treated 1 hr after GrA covalent inhibitor methyl 4-[(3S)-3-[[2-[(2S)-2-[(1-diphenoxyphosphoryl-4-guanidinobutyl)carbamoyl]-2,3,3a,4,5,6,7,7a-octahydroindol-1-yl]-2-oxoethyl]carbamoyl]-3,4-dihydro-1H-isoquinolin-2-yl]-4-oxobutanoate dosing and measured 30 mins to 2 hrs post dose by SDS-PAGE analysis; type: cell-based
[10] = target: T1, Granzyme A (Homo sapiens); assay: Binding affinity to Granzyme A (unknown origin) expressed in Pichia pastoris assessed as minimum concentration needed for GrA labeling at enzyme to probe ratio was 1:1 incubated for 5 to 30 mins by SDS-PAGE based in-gel detection method
Method in brief: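 Recombinant GrA (Pichia pastoris), 250 nM, with probe at 10–500 nM for 30 min at 37 °C in pH 7.5 Tris/NaCl/CaCl2/Tween-20 buffer. SDS/DTT reduction, 4–12% Bis-Tris SDS-PAGE, transfer, and probe fluorescence at 658 nm, used to estimate the lowest labeling concentration.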

[11] = target: T1, Granzyme A (Homo sapiens); assay: Binding affinity to Granzyme A in human NK92 cells at 250 nM to 2 uM incubated for 1 hr by SDS-PAGE based in-gel detection assay; type: cell-based
[12] = target: T1, Granzyme A (Homo sapiens); assay: Binding affinity to Granzyme A active form (unknown origin) expressed in Pichia pastoris by Western blot analysis
Method in brief: (§2)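 Active GrA or proenzyme diluted to 250 nM final in pH 7.5 assay buffer, with or without 1 h preincubation with 1 μM diphenyl phosphonate inhibitor at 37 °C. Probe added at 500 nM final for another 1 h, then SDS/DTT, SDS-PAGE and transfer. Probe read at 658 nm, anti-GrA rabbit monoclonal with Alexa 488 secondary.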

[13] = target: T1, Granzyme A (Homo sapiens); assay: Binding affinity to Granzyme A (unknown origin) expressed in Pichia pastoris assessed as appearance of fluorescent 35 kDa species at enzyme to probe ratio was 1:1 incubated for 5 mins by SDS-PAGE based in-gel detection method
Method in brief: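 Recombinant GrA (Pichia pastoris) at 250 nM with 250 nM Cy5 probe (1:1) in Tris/NaCl/CaCl2/Tween-20 buffer pH 7.5, 37 °C, for 0–120 min. Reduced in SDS/DTT at 95 °C, run on 4–12% Bis-Tris SDS-PAGE, transferred to nitrocellulose, fluorescence read at 658 nm.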

[14] = target: T1, Granzyme A (Homo sapiens); assay: Binding affinity to Granzyme A in human NK92 cells at 1 uM measured 30 mins to 2 hrs post dose by SDS-PAGE analysis; type: cell-based
[15] = target: T1, Granzyme A (Homo sapiens); assay: Binding affinity to Granzyme A active form (unknown origin) expressed in Pichia pastoris at 500 nM in presence of 1 uM methyl 4-[(3S)-3-[[2-[(2S)-2-[(1-diphenoxyphosphoryl-4-guanidinobutyl)carbamoyl]-2,3,3a,4,5,6,7,7a-octahydroindol-1-yl]-2-oxoethyl]carbamoyl]-3,4-dihydro-1H-isoquinolin-2-yl]-4-oxobutanoate by Western blot analysis; method in brief: as §2
[16] = target: T1, Granzyme A (Homo sapiens); assay: Binding affinity to Granzyme A zymogen form (unknown origin) expressed in Pichia pastoris at 500 nM in presence of 1 uM compound 3 by Western blot analysis; method in brief: as §2
[17] = target: T1, Granzyme A (Homo sapiens); assay: Binding affinity to Granzyme A zymogen form (unknown origin) expressed in Pichia pastoris by Western blot analysis; method in brief: as §2
[18] = target: T5, Granzyme K (Homo sapiens); assay: Substrate activity at Granzyme K (unknown origin) expressed in Pichia pastoris assessed as compound hydrolysis at 200 uM incubated for 30 mins by fluorescence based assay relative to control; design: scale not given: the % may be the effect or the level left
[19] = target: Granzyme B (Homo sapiens) (UniProt P10144); assay: Substrate activity at Granzyme B (unknown origin) expressed in Pichia pastoris assessed as compound hydrolysis at 200 uM incubated for 30 mins by fluorescence based assay relative to control

For CC[C@H](C)[C@H](NC(C)=O)C(=O)NCC(=O)N1C2CCCCC2C[C@H]1C(=O)N[C@@H](Cc1ccc(NC(=N)N)cc1)C(=O)Nc1ccc2c(CC(N)=O)cc(=O)oc2c1 (some centres undefined) (Ac-IG[Oic(3aξ,7aξ)][Phe(4-guanidino)]-{ACC}), the Activity [1] was “Active”.

With CC(=O)N[C@@H](CC[S+](C)[O-])C(=O)NCC(=O)N[C@@H](Cc1ccc(F)cc1)C(=O)N[C@@H](Cc1ccc(NC(=N)N)cc1)C(=O)Nc1ccc2c(CC(N)=O)cc(=O)oc2c1 (some centres undefined) (Ac-[Met(O)]G[Phe(4-F)][Phe(4-guanidino)]-{ACC}) the Activity [1] was “Active”.

CC(=O)N[C@@H](CC[S+](C)[O-])C(=O)NCC(=O)N1CC(OCc2ccccc2)C[C@H]1C(=O)N[C@@H](CCCNC(=N)N)C(=O)Nc1ccc2c(CC(N)=O)cc(=O)oc2c1 (some centres undefined) was tested, and the Activity [1] was “Active”.

Work on COC(=O)CCC(=O)N1Cc2ccccc2C[C@H]1C(=O)NCC(=O)N1C2CCCCC2C[C@H]1C(=O)NC(CCCNC(=N)N)P(=O)(Oc1ccccc1)Oc1ccccc1 (some centres undefined) yielded an inhibition ([2]; concentration not given here) of under 20%, a Ratio [3] of 171000 s⁻¹ M⁻¹ and an inhibition ([4]; concentration not given here) of under 20%. It also gave an inhibition ([5]; concentration not given here) of under 20%, an inhibition ([6]; concentration not given here) of under 20% and an inhibition ([7]; concentration not given here) of under 20%. The inhibition [8] was under 20%.

In the case of CN1\C(=C/C=C/C=C/C2N(CCCCCC(=O)NCCCCCC(=O)N3Cc4ccccc4C[C@H]3C(=O)NCC(=O)N3C4CCCCC4C[C@H]3C(=O)NC(CCCNC(=N)N)P(=O)(Oc3ccccc3)Oc3ccccc3)c3ccccc3C2(C)C)C(C)(C)c2ccccc21 (some centres undefined), the Activity [9] is reported as “inactive”, the inhibition [2] is reported as “inactive” and the Ratio [3] is reported as 3520 s⁻¹ M⁻¹. The MEC [10] was 50 nM, the inhibition [4] was “inactive” and the Activity [11] was “Active”. For the same molecule, the Activity [12] was “Active”, the Activity [13] was “Active” and the Activity [14] was “Active”. For the same molecule, the inhibition [5] was “inactive”, the inhibition [6] was “inactive” and the inhibition [7] was “inactive”. The Activity [15] was “inactive”, the Activity [16] was “inactive” and the Activity [17] was “inactive”. It also gave an inhibition [8] of 3%.

CC(=O)N1Cc2ccccc2C[C@H]1C(=O)NCC(=O)N1C2CCCCC2C[C@H]1C(=O)N[C@@H](CCCNC(=N)N)C(=O)Nc1ccc2c(CC(N)=O)cc(=O)oc2c1 (stereo partly drawn) (Ac-[Tic]G[Oic(3aξ,7aξ)]R-{ACC}) was tested, and the Activity [18] was 20% and the Activity [19] was “inactive”.

CC(=O)N[C@@H](CC[S+](C)[O-])C(=O)NCC(=O)N[C@@H](Cc1ccc(OCc2c(Cl)cccc2Cl)cc1)C(=O)N[C@@H](Cc1ccc(NC(=N)N)cc1)C(=O)Nc1ccc2c(CC(N)=O)cc(=O)oc2c1 (some centres undefined) (Ac-[Met(O)]GY(X1)[Phe(4-guanidino)]-{ACC}) was tested, and the Activity [1] was “Active”.
